Columns and labels:
[1] = target: T1, D(2) dopamine receptor (Rattus norvegicus, UniProt P61169); assay: In vitro ability to inhibit the binding of [3H]spiperone to dopamine receptor D2 in rat striatal membranes.; format: cell membranes, Membrane
[2] = target: T1, D(2) dopamine receptor; assay: Inhibition of [3H]raclopride binding to rat striatal membrane Dopamine receptor D2
[3] = test system: Rattus norvegicus; assay: Dose which blocks the hypothermic effect of apomorphine by 50% against Sprague-Dawley rats when administered intraperitoneally; format: functional; conditions: ip
Summary of the method: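 Sprague-Dawley rats (n = 6 per group) were pretreated ip with saline or compound 60 min before apomorphine HCl (1 mg/kg sc). Core temperature was taken by rectal probe before dosing, before apomorphine and 15 min after it. Mean changes were expressed as percent of control.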

[4] = test system: Rattus norvegicus; assay: Catalepsy interval defined as the time required for both fore limbs to be removed from the bar when administered intraperitoneally; format: functional; conditions: ip
Summary of the method: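 Rats given test compound ip, then tested on a horizontal bar (1.5 cm diameter, 7 cm above cage floor) at 20, 40, 60, 90, 120 and 240 min after injection. A saline control group was tested the same way. An animal counted as cataleptic if it held ≥ 15 s. The proportion cataleptic at each dose gave dose-response curves, and ED50 came from probit analysis.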

[5] = test system: Rattus norvegicus; assay: Evaluated in vitro for antipsychotic activity (hyperactivity) for the block of apomorphine induced response after ip administration 60 min prior to apomorphine (1 mg/kg sc); format: functional
Summary of the method: (§1)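 Male Sprague-Dawley rats (270–325 g) received compound ip, in saline or in acetic acid plus distilled water, 60 min before apomorphine HCl (1 mg/kg sc, neck). Hyperactivity and stereotypies were scored 5, 20, 40 and 60 min after apomorphine.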

[6] = test system: Rattus norvegicus; assay: Evaluated in vitro for antipsychotic activity (stereotypies) for the block of apomorphine induced response after ip administration 60 min prior to apomorphine (1 mg/kg sc); format: functional; summary of the method: as §1

T1 sequence (P61169 whole entry): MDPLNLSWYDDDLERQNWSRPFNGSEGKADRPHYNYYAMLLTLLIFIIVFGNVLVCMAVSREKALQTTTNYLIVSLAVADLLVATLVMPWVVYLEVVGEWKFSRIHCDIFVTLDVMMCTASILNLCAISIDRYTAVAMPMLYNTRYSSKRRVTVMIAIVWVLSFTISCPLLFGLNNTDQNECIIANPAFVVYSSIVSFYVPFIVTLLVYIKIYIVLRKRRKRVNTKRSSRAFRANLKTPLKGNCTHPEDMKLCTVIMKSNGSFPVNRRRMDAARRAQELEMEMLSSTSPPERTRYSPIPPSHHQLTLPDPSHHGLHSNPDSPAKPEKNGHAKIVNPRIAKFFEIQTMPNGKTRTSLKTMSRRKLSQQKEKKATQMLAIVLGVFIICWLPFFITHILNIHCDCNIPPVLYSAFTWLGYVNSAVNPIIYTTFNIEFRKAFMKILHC

`CCCc1cc(OC)c(OC)c(C(=O)NC[C@@H]2CCCN2CC)c1OC` showed an IC50 [1] of 2960 nM.

For `CCN1CCC[C@H]1CNC(=O)c1c(N)c(Br)cc(OC)c1OC`, the IC50 [1] was 21 nM.

`CCN1CCC[C@H]1CNC(=O)c1c(O)ccc(OC)c1OC` showed a Ki [2] of 0.75 nM.

With `CCN1CCC[C@H]1CNC(=O)c1c(O)c(Br)cc(OC)c1OC` the ED50 [3] was 0.005 µmol/kg, the Ki [2] was 0.064 nM and the ED50 [4] was 0.14 µmol/kg.

`CCc1cc(Cl)c(OC)c(C(=O)NC[C@@H]2CCCN2CC)c1O` [ETICLOPRIDE] was tested, and the ED50 [3] was 0.09 µmol/kg, the ED50 [5] was 0.015 µmol/kg and the ED50 [4] was 0.74 µmol/kg. The ED50 [6] was 0.19 µmol/kg.

For `CCc1cc(OC)c(OC)c(C(=O)NC[C@@H]2CCCN2CC)c1O`, the Ki [2] was 0.033 nM and the IC50 [1] was 0.77 nM.

With `CCN1CCC[C@H]1CNC(=O)c1c(O)c(OC)cc(Br)c1OC` the Ki [2] was 8.38 nM, the ED50 [5] was 1.3 µmol/kg and the IC50 [1] was 67 nM. For the same compound, the ED50 [6] was 12 µmol/kg.

Compound `CCN1CCC[C@H]1CNC(=O)c1cc(S(N)(=O)=O)ccc1OC` [LEVOSULPIRIDE] has an ED50 [3] of 8 µmol/kg, an ED50 [5] of 55 µmol/kg and an ED50 [4] of 280 µmol/kg. The ED50 [6] was 290 µmol/kg.

Compound `CCN1CCC[C@@H]1CNC(=O)c1c(O)c(OC)cc(Br)c1OC` has an IC50 [1] of 6170 nM.

Compound `CCN1CCC[C@H]1CNC(=O)c1c(OC)c(Cl)cc(OC)c1OC` has an IC50 [1] of 420 nM.

For `CCc1cc(OC)c(O)c(C(=O)NC[C@@H]2CCCN2CC)c1OC`, the IC50 [1] was 19 nM.

Work on `CCc1cc(OC)c(OC)c(C(=O)NC[C@@H]2CCCN2CC)c1OC` yielded an IC50 [1] of 820 nM.

`CCN1CCC[C@H]1CNC(=O)c1c(O)c(Br)cc(O)c1OC` showed an IC50 [1] of 1.9 nM.

`CCN1CCC[C@H]1CNC(=O)c1c(O)c(Cl)cc(Cl)c1OC` [RACLOPRIDE] was tested, and the ED50 [3] was 0.2 µmol/kg and the ED50 [4] was 11 µmol/kg.

For `O=C(CCCN1CCC(O)(c2ccc(Cl)cc2)CC1)c1ccc(F)cc1` [HALOPERIDOL], the ED50 [3] was 0.35 µmol/kg, the ED50 [5] was 0.37 µmol/kg and the ED50 [4] was 0.9 µmol/kg. It also gave an ED50 [6] of 0.27 µmol/kg.

`CCN1CCC[C@@H]1CNC(=O)c1c(O)c(Br)cc(OC)c1OC` showed a Ki [2] of 6.54 nM, an ED50 [5] of 12.6 µmol/kg and an IC50 [1] of 79 nM. For the same compound, the ED50 [6] was 5.3 µmol/kg.

`CCN1CCC[C@H]1CNC(=O)c1c(O)c(Br)cc(N)c1OC` showed an IC50 [1] of 33 nM.

`CCN1CCC[C@H]1CNC(=O)c1c(O)c(OC)cc(Cl)c1OC` showed an IC50 [1] of 71 nM.

Compound `C=CCN1CCC[C@H]1CNC(=O)c1c(O)c(OC)cc(Br)c1OC` has an IC50 [1] of 44 nM.

With `CCN1CCC[C@H]1CNC(=O)c1c(O)ccc(O)c1OC` the IC50 [1] was 56 nM.

`CCN1CCC[C@H]1CNC(=O)c1c(OC)c(Br)cc(OC)c1OC` gave an IC50 [1] of 1750 nM.

Compound `CCN1CCC[C@H]1CNC(=O)c1c(O)c(Cl)cc(OC)c1OC` has a Ki [2] of 0.087 nM and an IC50 [1] of 1.7 nM.

`CCN1CCC[C@H]1CNC(=O)c1c(OC)ccc(OC)c1O` gave an IC50 [1] of 205 nM.

Compound `CCCc1cc(OC)c(OC)c(C(=O)NC[C@@H]2CCCN2CC)c1O.O=C(O)/C(O)=C(\O)C(=O)O` has a Ki [2] of 0.023 nM.
